In ChEMBL document CHEMBL1122190, “Mammary tumor inhibiting effect of 3,3'-diacetoxy-alpha, beta-dialkylstilbenes and of related stilbene oxides” (1982):
Values belong to the compound of their own block, whether it stands above or below them.

How the values were obtained:
[1] = target: T1, Estrogen receptor (Mus musculus) (UniProt O08537+P19785); assay: Percent inhibition of estrone-stimulated uterine growth in immature mouse at 25 ug dose; type: functional
In short: (§1)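 Dorfman uterine weight test in immature female NMRI mice, ten per group, 20 days old and 10-12 g at start. Compounds were given in olive oil sc once daily for 3 days. Mice were killed 24 h after the last injection, and uteri were removed, dried at 100 °C for 24 h and weighed.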

[2] = test system: Estrogen receptor (Bos taurus); assay: In vitro relative binding affinity for Estrogen receptor compared to [3H]estradiol
[3] = target: T1, Estrogen receptor (Mus musculus); assay: Uterotrophic activity in mice at 10 ug dose; type: functional, tissue-based; settings: Uterus; in short: as §1
[4] = target: T1, Estrogen receptor (Mus musculus); assay: Antiuterotrophic activity in mice at 5 ug dose; type: functional; in short: as §1
[5] = target: T1, Estrogen receptor (Mus musculus); assay: Percent inhibition of estrone-stimulated uterine growth in immature mouse at 250 ug dose; type: functional; in short: as §1
[6] = test system: Mus musculus; assay: Effect on estrogen and progesterone receptors positive hormone-dependent postmenopausal human mammary carcinoma tumor growth in nude mice at 2.4 mg/kg/day; type: functional
In short: (§2)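 Nude mice carried serially transplanted hormone-dependent human mammary carcinoma. Compounds in olive oil were given sc 6 times a week for 4-5 weeks. Two tumor diameters were measured weekly, and size at treatment start was set as 1. Tumor size was averaged after 5 weeks of therapy.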

[7] = target: T1, Estrogen receptor (Mus musculus); assay: Uterotrophic activity in mice at 100 ug dose; type: functional, tissue-based; settings: Uterus; in short: as §1
[8] = target: T1, Estrogen receptor (Mus musculus); assay: Percent inhibition of estrone-stimulated uterine growth in immature mouse at 100 ug dose; type: functional; in short: as §1
[9] = target: T1, Estrogen receptor (Mus musculus); assay: Antiuterotrophic activity in mice at 100 ug dose; type: functional; in short: as §1
[10] = target: T1, Estrogen receptor (Mus musculus); assay: Antiuterotrophic activity in mice at 250 ug dose; type: functional; in short: as §1
[11] = target: T1, Estrogen receptor (Mus musculus); assay: Percent inhibition of estrone-stimulated uterine growth in immature mouse at 5 ug dose; type: functional; in short: as §1
[12] = target: T1, Estrogen receptor (Mus musculus); assay: Antiuterotrophic activity in mice at 25 ug dose; type: functional; in short: as §1
[13] = target: T1, Estrogen receptor (Mus musculus); assay: Uterotrophic activity in mice at 500 ug dose; type: functional, tissue-based; settings: Uterus
In short: (§3)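 Dorfman uterine weight test in immature female NMRI mice (20 days old at start, 10-12 g; ten per group). Compound given sc daily in olive oil for 3 days. Animals killed 24 h after last injection; uteri removed, dried at 100 °C for 24 h and weighed.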

[14] = test system: Mus musculus; assay: Effect on estrogen and progesterone receptors positive hormone-dependent postmenopausal human mammary carcinoma tumor growth in nude mice at 2.6 mg/kg/day; type: functional; in short: as §2
[15] = target: T1, Estrogen receptor (Mus musculus); assay: Uterotrophic activity in mice at 1 ug dose; type: functional, tissue-based; settings: Uterus; in short: as §1
[16] = target: T1, Estrogen receptor (Mus musculus); assay: Uterotrophic activity in mice at 50 ug dose; type: functional, tissue-based; settings: Uterus; in short: as §3
[17] = target: T1, Estrogen receptor (Mus musculus); settings: Uterus
[18] = test system: Mus musculus; assay: Effect on estrogen and progesterone receptors positive hormone-dependent postmenopausal human mammary carcinoma tumor growth in nude mice at 3.0 mg/kg/day; type: functional; in short: as §2

T1 sequence (O08537 whole entry, looked up): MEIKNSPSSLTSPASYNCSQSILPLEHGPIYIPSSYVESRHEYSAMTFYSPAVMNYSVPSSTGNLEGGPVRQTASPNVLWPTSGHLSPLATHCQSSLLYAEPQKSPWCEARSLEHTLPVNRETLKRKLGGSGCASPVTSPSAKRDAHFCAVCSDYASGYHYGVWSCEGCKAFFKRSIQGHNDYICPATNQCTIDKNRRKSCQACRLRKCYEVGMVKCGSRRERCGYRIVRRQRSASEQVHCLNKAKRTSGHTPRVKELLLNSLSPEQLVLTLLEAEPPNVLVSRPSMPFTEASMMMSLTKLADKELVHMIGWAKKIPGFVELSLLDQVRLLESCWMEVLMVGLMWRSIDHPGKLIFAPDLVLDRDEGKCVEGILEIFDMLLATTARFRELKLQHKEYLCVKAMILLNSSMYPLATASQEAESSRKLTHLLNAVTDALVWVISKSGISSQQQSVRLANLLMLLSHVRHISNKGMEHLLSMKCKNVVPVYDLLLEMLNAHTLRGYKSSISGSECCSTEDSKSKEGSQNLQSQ
T1 sequence (P19785 whole entry, looked up): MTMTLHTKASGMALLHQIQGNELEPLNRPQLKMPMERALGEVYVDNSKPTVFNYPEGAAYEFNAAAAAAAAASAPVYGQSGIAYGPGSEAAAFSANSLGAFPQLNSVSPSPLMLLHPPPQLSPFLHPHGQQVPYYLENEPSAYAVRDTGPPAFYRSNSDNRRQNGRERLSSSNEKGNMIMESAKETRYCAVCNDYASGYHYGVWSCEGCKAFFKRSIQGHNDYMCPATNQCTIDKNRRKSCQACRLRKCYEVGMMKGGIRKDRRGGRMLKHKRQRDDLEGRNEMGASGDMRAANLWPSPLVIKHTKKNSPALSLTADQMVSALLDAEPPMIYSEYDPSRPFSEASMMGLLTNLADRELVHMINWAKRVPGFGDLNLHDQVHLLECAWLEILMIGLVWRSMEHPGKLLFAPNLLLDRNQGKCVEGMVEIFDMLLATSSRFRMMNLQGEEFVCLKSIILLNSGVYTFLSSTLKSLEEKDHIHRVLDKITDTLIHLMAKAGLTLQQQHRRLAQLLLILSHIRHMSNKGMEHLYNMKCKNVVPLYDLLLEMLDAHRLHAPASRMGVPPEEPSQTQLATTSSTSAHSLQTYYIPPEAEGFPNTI

SMILES: CC/C(=C(/CC)c1cccc(OC(C)=O)c1)c1cccc(OC(C)=O)c1
- RBA [2]: 2.2%
- Effect [3]: 24.3
- Tumor size [14]: 2.3
- Effect [7]: 32.7
- Effect [15]: 15.9
- Effect [13]: 42
- Effect [16]: 27.4

SMILES: CC(=O)Oc1cccc(/C(C)=C(\C)c2cccc(OC(C)=O)c2)c1
- RBA [2]: 0.4%
- Tumor size [6]: 3.42

SMILES: CCCC/C(=C(/CCCC)c1cccc(OC(C)=O)c1)c1cccc(OC(C)=O)c1
- RBA [2]: 0.6%
- Tumor size [18]: 4.1

Now from value to compound, other results behind:

- inhibition [1]: 23%
- RBA [2]: 0.8%
- Effect [3]: 17
- Effect [4]: 37.9
- inhibition [5]: 31.7%
- Effect [7]: 15
- inhibition [8]: 33.4%
- Effect [9]: 32.6
- Effect [10]: 33.1
- inhibition [11]: 17.4%
- Effect [12]: 36.1
- Effect [13]: 20.6
SMILES: CC(=O)Oc1cccc(C2(C)OC2(C)c2cccc(OC(C)=O)c2)c1 (stereo not given)
- Tumor size [6]: 2.72

- Effect [17]: 40.7
SMILES: C[C@]12CC[C@@H]3c4ccc(O)cc4CC[C@H]3[C@@H]1CCC2=O
